# In ChEMBL document CHEMBL1268838, “The synthesis and biologic evaluation of anti-platelet and cytotoxic β-nitrostyrenes” (Bioorg Med Chem, 2010):
# Experiments:
# [1] = system: MDA-MB-231; test: Cytotoxicity against human MDA-MB-231 cells after 72 hrs by MTT assay; type: functional, cell-based; conditions: MDA-MB-231, 72 h
# Procedure, shortened: (§1)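 MDA-MB-231 breast cancer or HBL-100 non-malignant breast epithelial cells: freshly trypsinized cells seeded at 8000 per well, with compound added from DMSO-diluted stock. After 72 h, attached cells were given MTT (0.5 mg/mL, 1 h) and solubilized in DMSO.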
# [2] = system: HBL-100; test: Cytotoxicity against human HBL100 cells at 20 uM after 72 hrs by MTT assay; type: functional; conditions: HBL-100, 72 h
# [3] = system: HBL-100; test: Cytotoxicity against human HBL100 cells after 72 hrs by MTT assay; type: functional, cell-based; conditions: HBL-100, 72 h; procedure, shortened: as §1
# [4] = Antiaggregatory activity in human platelets assessed as inhibition of collagen-induced platelet aggregation preincubated for 3 mins before collagen challenge by turbidimetry analysis; type: functional, cell-based
# Procedure, shortened: (§2)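 Washed platelets from ACD-anticoagulated blood of drug-free healthy volunteers, resuspended at 3 × 10⁸/ml in Tyrode's solution with Ca²⁺ 2 mM, glucose 11.1 mM and BSA 3.5 mg/ml. Platelets were stirred at 1200 rpm and 37 °C for 3 min with DMSO (0.5%, vehicle) or compound, then the inducer was added. Aggregation was read by light-transmission aggregometry. IC50 is the mean of two independent experiments (TPA lines n = 3).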
# [5] = system: MDA-MB-231; test: Cytotoxicity against human MDA-MB-231 cells at 20 uM after 72 hrs by MTT assay; type: functional; conditions: MDA-MB-231, 72 h
# [6] = Antiaggregatory activity in human platelets assessed as inhibition of thrombin-induced platelet aggregation preincubated for 3 mins before thrombin challenge by turbidimetry analysis; type: functional, cell-based; procedure, shortened: as §2
SMILES,IC50 [1] [µM],inhibition at 20 µM [2] [%],IC50 [3] [µM],IC50 [4] [µM],inhibition at 20 µM [5] [%],IC50 [6] [µM]
CCOc1cc(/C=C/[N+](=O)[O-])ccc1O,> 20,35.2,> 20,16.2,34.4,78.1
O=[N+]([O-])/C(O)=C/c1ccccc1,13.9,34.9,> 20,7.8,21.2,35.5
O=[N+]([O-])C(=Cc1ccccc1)[N+](=O)[O-],9.9,34.2,> 20,3,,5.7
COc1cc(/C=C/[N+](=O)[O-])ccc1OC(=O)c1cc(Cl)cc(Cl)c1,> 20,15.6,> 20,1.4,20,1.9
COc1cc(/C=C/[N+](=O)[O-])ccc1OC(=O)c1ccc(F)c(F)c1F,> 20,1.1,> 20,2.7,3.7,23
COc1cc(/C=C/[N+](=O)[O-])ccc1OC(=O)c1cc(F)c(F)c(F)c1,12.4,16.6,> 20,0.9,,1.4
COc1cc(/C=C/[N+](=O)[O-])ccc1OC(=O)c1cc(OC)c(OC)c(OC)c1,13.9,47.4,> 20,1.1,,1.1
CCOc1cc(/C=C/[N+](=O)[O-])ccc1OC(=O)c1ccccc1,15.3,,11.6,1,,1.2
COc1ccc(/C=C/[N+](=O)[O-])cc1OC(=O)c1ccccc1,7.7,79.8,< 10,0.8,,1.9
CCOc1cc(/C=C(\C)[N+](=O)[O-])ccc1OC(=O)c1ccccc1,12.1,,14.6,1.1,,0.8
COc1ccc(/C=C(\C)[N+](=O)[O-])cc1OC(=O)c1ccccc1,6.6,,7.3,1,,2.9
COc1cc(/C=C/[N+](=O)[O-])ccc1OC(=O)c1ccccc1F,> 20,4.9,> 20,1.6,26.5,4.7
COc1cc(/C=C/[N+](=O)[O-])ccc1OC(=O)c1ccccc1Cl,> 20,8.2,> 20,0.6,7,1
COc1cc(/C=C/[N+](=O)[O-])ccc1OC(=O)c1ccccc1Br,> 20,10,> 20,2,8.3,5.4
COc1cc(/C=C/[N+](=O)[O-])ccc1OC(=O)c1ccccc1C(F)(F)F,> 20,2.4,> 20,1.3,20.4,2.5
COc1cc(/C=C/[N+](=O)[O-])ccc1OC(=O)c1ccccc1C,> 20,1.8,> 20,1.2,36.3,1.5
COc1cc(/C=C/[N+](=O)[O-])ccc1OC(=O)c1ccccc1OC,19.4,8.8,> 10,0.8,,2.1
COc1cc(/C=C/[N+](=O)[O-])ccc1OC(=O)c1cccc(F)c1,> 20,38.2,> 20,1.4,44.9,2.6
COc1cc(/C=C/[N+](=O)[O-])ccc1OC(=O)c1cccc(Cl)c1,18.9,23.2,> 20,0.5,,1.2
COc1cc(/C=C/[N+](=O)[O-])ccc1OC(=O)c1cccc(Br)c1,> 20,18.2,> 20,0.9,19.1,1.3
COc1cc(/C=C/[N+](=O)[O-])ccc1OC(=O)c1cccc(C(F)(F)F)c1,> 20,12.5,> 20,1.7,34.9,3.3
COc1cc(/C=C/[N+](=O)[O-])ccc1OC(=O)c1cccc(C)c1,13.4,,4.1,0.9,,1.7
COc1cccc(C(=O)Oc2ccc(/C=C/[N+](=O)[O-])cc2OC)c1,> 20,,12.1,0.7,28.9,2.9

SMILES,IC50 [1] [µM],inhibition at 20 µM [2] [%],IC50 [3] [µM],IC50 [4] [µM],inhibition at 20 µM [5] [%],IC50 [6] [µM]
COc1cc(/C=C/[N+](=O)[O-])ccc1OC(=O)c1ccc(F)cc1,9.8,25.1,> 20,0.8,,0.9
COc1cc(/C=C/[N+](=O)[O-])ccc1OC(=O)c1ccc(Cl)cc1,> 20,7.3,> 20,0.7,33.2,1.5
COc1cc(/C=C/[N+](=O)[O-])ccc1OC(=O)c1ccc(Br)cc1,> 20,6.3,> 20,0.6,9.1,1.2
COc1cc(/C=C/[N+](=O)[O-])ccc1OC(=O)c1ccc(C(F)(F)F)cc1,> 20,-7.3,> 20,8.3,-4.9,6.2
COc1cc(/C=C/[N+](=O)[O-])ccc1OC(=O)c1ccc(C)cc1,> 20,8,> 20,2,7.9,2.7
COc1ccc(C(=O)Oc2ccc(/C=C/[N+](=O)[O-])cc2OC)cc1,18.1,22.7,> 20,0.8,,3.5
COc1cc(/C=C/[N+](=O)[O-])ccc1OC(=O)c1cccc(F)c1F,> 20,4.1,> 20,1.6,25.5,3.3
COc1cc(/C=C/[N+](=O)[O-])ccc1OC(=O)c1ccc(F)cc1F,> 20,16,> 20,2,18.5,3
COc1cc(/C=C/[N+](=O)[O-])ccc1OC(=O)c1ccc(F)c(F)c1,> 20,0.5,> 20,1.1,22.1,2.9
COc1cc(/C=C/[N+](=O)[O-])ccc1OC(=O)c1cc(F)cc(F)c1,> 20,19,> 20,1.4,24.7,3.4
COc1cc(/C=C/[N+](=O)[O-])ccc1OC(=O)c1ccc(Cl)cc1Cl,> 20,9.9,> 20,0.7,-0.1,0.7
COc1cc(/C=C/[N+](=O)[O-])ccc1OC(=O)c1ccc(Cl)c(Cl)c1,> 20,15.2,> 20,1.8,9.4,1
Cc1ccc(/C=C/[N+](=O)[O-])cc1,> 20,,15,5.9,,8.9
O=[N+]([O-])/C=C/c1ccc(Cl)cc1,> 20,,15.7,3.5,36.6,7.5
COc1ccc(/C=C/[N+](=O)[O-])cc1,16.3,,13,3.5,,12.1
O=[N+]([O-])/C=C/c1ccc(O)cc1,> 20,,16.3,18.4,38.3,45.1
COc1cc(/C=C/[N+](=O)[O-])ccc1O,,,,16.4,,66.5
COc1cc(/C=C/[N+](=O)[O-])ccc1OC(=O)c1ccccc1,13.1,0,> 20,1.1,,2.7
COc1ccc(/C=C/[N+](=O)[O-])cc1O,18.9,,12.8,7.2,,28.5
COc1ccc(/C=C/[N+](=O)[O-])cc1OC,,,,7.6,,12.8
O=[N+]([O-])/C=C/c1ccc2c(c1)OCO2,14,39.2,> 20,7.2,,14
O=[N+]([O-])/C=C/c1ccccc1 [(2-NITROVINYL)BENZENE],,,,4.9,,17.8
